Paper PMC7114172 (ACS Omega, 2020)
Bridge positions count the residues as written; N and C are the ends. Square brackets hold non-standard residues; d marks the D form. Ends that are not written are not given here. Peptide text beside a SMILES is read from it. * marks the point of attachment. Myristoyl = CCCCCCCCCCCCCC(=O)*; Phe(ol) = N[C@H](CO)Cc1ccccc1; Aib = CC(C)(N)C(=O)O; NHCH2CH2OH = OCCN*; For = O=C*

What was measured:
LPS E. coli K-235 = experiment: LPS binding, dansyl cadaverine; set-up: species or system Escherichia coli; settings: LPS E. coli K-235 280 μg/mL, DC 12 μM, 10 mM phosphate buffer pH 7.4, 25 °C
Procedure, shortened: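 Test peptide was added in small successive aliquots to a preformed DC:LPS complex. […] Excitation was at 340 nm and emission scanned 420–600 nm (slits 2.5/5 nm). Probe occupancy was calculated as (F−F0)/(Fmax−F0), where F0 is DC alone, Fmax is DC at maximum LPS, and F is DC–LPS at each peptide concentration. A positive-control peptide was run first.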

S. aureus (ATCC 8530) = settings: concentration at which no viable colonies are formed; 10 mM phosphate buffer pH 7.4; cited from earlier work
[1] = test system: E. coli K-12 strain MG1655 (CGSC-7740); settings: concentration at which no viable colonies are formed; 10 mM phosphate buffer pH 7.4; cited from earlier work

Compound | Relative binding affinity to LPS (DC displacement) (LPS E. coli K-235) | MBC, S. aureus (S. aureus (ATCC 8530)) | MBC, E. coli [1]
Myristoyl-ACPIFTKIQGTYRGKAKCK (disulfide 2-18 (inferred)) [MPhd1] | more affinity as compared to Phd2-3 and MPhd2-3 | 5 µM | 5 µM
Myristoyl-FCPRRYKQIGTGLPGTKCK (disulfide 2-18 (inferred)) [MPhd2] |  | 5 µM | 6 µM
ACPIFTKIQGTYRGKAKCK (disulfide 2-18 (inferred)) [Phd1] | more affinity as compared to Phd2-3 and MPhd2-3 | 20 µM | 19 µM
CC(=O)NC(C)(C)C(=O)N1CCC[C@H]1C(=O)NC(C)(C)C(=O)N[C@@H](C)C(=O)NC(C)(C)C(=O)N[C@@H](C)C(=O)N[C@@H](CCC(N)=O)C(=O)NC(C)(C)C(=O)N[C@H](C(=O)NC(C)(C)C(=O)NCC(=O)N[C@@H](CC(C)C)C(=O)NC(C)(C)C(=O)N1CCC[C@H]1C(=O)N[C@H](C(=O)NC(C)(C)C(=O)NC(C)(C)C(=O)N[C@@H](CCC(=O)O)C(=O)N[C@@H](CCC(N)=O)C(=O)N[C@H](CO)Cc1ccccc1)C(C)C)C(C)C [alamethicin] (Ac-[Aib]P[Aib]A[Aib]AQ[Aib]V[Aib]GL[Aib]PV[Aib][Aib]EQ[Phe(ol)]; N-terminus assumed) | weak affinity as compared to polymyxin B |  | 
Myristoyl-SCLPKEEQIGKSTRGRKCRRKK (disulfide 2-18 (inferred)) [MPhd3] |  | 4 µM | 4 µM
cyclized isooctanoyl BTBB(BF^dLBBT) (lariat or depsi) [polymyxin B] | strong binding compared to HBD2-3 as well as LL37 and melittin |  | 
CC(C)C[C@@H](NC(=O)[C@H](C)NC(=O)CNC(=O)[C@@H](NC=O)C(C)C)C(=O)N[C@@H](C)C(=O)N[C@@H](C(=O)N[C@H](C(=O)N[C@@H](C(=O)N[C@@H](Cc1c[nH]c2ccccc12)C(=O)N[C@H](CC(C)C)C(=O)N[C@@H](Cc1c[nH]c2ccccc12)C(=O)N[C@H](CC(C)C)C(=O)N[C@@H](Cc1c[nH]c2ccccc12)C(=O)N[C@H](CC(C)C)C(=O)N[C@@H](Cc1c[nH]c2ccccc12)C(=O)NCCO)C(C)C)C(C)C)C(C)C [gramicidin A] (For-VGA[dL]A[dV]V[dV]W[dL]W[dL]W[dL]W-NHCH2CH2OH; N-terminus and C-terminus assumed) | weak affinity as compared to polymyxin B |  | 
